According to ChEMBL document CHEMBL1152193, “Structure-activity relationships of natural and non-natural amino acid-based amide and 2-oxoamide inhibitors of human phospholipase A(2) enzymes” (Bioorg Med Chem, 2008):

Tests used:
[1] = biological target: T1, 85/88 kDa calcium-independent phospholipase A2 (Homo sapiens) (UniProt O60733); experiment: Inhibition of human group 6A cytosolic Ca(2+)-independent phospholipase A2 at 0.091 mole fraction by modified Dole assay
T1 sequence (whole entry): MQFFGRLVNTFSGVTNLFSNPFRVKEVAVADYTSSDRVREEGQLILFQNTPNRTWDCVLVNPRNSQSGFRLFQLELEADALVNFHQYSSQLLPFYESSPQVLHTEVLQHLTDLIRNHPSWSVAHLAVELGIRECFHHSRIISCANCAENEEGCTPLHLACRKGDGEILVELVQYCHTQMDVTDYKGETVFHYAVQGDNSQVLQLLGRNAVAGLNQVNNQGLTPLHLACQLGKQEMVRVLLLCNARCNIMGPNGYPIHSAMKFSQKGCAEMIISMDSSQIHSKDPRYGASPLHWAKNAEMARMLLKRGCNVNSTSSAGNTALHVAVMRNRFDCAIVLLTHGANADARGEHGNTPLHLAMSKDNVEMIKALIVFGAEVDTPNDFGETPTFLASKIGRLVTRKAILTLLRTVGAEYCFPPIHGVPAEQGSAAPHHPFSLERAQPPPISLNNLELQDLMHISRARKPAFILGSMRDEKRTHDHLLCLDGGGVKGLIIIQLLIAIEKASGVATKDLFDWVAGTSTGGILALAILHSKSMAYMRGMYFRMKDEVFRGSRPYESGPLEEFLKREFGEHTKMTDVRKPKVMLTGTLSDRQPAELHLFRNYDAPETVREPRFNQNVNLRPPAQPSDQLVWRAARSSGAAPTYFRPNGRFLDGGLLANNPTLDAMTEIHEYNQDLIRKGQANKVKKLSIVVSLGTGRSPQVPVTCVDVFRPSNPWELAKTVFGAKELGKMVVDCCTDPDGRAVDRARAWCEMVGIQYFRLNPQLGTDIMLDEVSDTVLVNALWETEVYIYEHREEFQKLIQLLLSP

[2] = biological target: T2, Phospholipase A2 group V (Homo sapiens) (UniProt P39877); experiment: Inhibition of human group 5 Ca2+-dependent secretory phospholipase A2 at 0.091 mole fraction by modified Dole assay
T2 sequence (whole entry): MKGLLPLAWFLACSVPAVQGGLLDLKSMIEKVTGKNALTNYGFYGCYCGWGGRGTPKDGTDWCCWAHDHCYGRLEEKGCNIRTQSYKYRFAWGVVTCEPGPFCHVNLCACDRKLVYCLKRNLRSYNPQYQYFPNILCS

[3] = biological target: T3, Cytosolic phospholipase A2 (Homo sapiens) (UniProt P47712); experiment: Inhibition of human group 4A cytosolic Ca2+-dependent phospholipase A2 at 0.091 mole fraction by modified Dole assay
T3 sequence (whole entry): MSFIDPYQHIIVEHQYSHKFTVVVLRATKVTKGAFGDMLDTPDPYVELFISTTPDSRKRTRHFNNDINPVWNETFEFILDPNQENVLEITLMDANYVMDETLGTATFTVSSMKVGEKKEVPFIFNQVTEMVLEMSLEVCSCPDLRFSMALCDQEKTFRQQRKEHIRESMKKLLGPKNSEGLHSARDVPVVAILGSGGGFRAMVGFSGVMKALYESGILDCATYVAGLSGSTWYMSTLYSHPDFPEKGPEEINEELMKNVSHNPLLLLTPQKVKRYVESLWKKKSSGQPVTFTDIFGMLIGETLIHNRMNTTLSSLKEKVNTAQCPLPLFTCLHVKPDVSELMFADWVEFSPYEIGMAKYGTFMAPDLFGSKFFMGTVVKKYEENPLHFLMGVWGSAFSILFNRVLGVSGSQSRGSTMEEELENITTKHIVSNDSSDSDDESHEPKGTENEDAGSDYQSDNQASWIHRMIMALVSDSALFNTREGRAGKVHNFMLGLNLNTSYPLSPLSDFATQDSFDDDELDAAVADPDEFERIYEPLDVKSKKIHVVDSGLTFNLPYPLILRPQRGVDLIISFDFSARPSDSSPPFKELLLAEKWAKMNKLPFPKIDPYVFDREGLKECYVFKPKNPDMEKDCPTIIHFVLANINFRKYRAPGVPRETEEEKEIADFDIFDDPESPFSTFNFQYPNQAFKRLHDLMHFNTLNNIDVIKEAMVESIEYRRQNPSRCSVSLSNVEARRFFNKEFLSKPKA
Summary of the method: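 Buffer: 100 mM HEPES pH 7.5, 90 μM CaCl2, 2 mM DTT, 0.1 mg/ml BSA. Inhibitor present at 0.091 mole fraction of the total substrate interface; percent inhibition determined.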

An inhibition [1] of under 25%, an inhibition [2] of under 25% and an inhibition [3] of under 25% were found for `COC(=O)CNC(=O)CCCCCCc1ccccc1` in this work.
An inhibition [1] of 62%, an inhibition [2] of 62% and an inhibition [3] of 74% were found for `CCCCCCCCCCCCCCC(=O)C(=O)NCC(=O)OCC` in this work.
An inhibition [1] of 63%, an inhibition [2] of 38% and an inhibition [3] of 53% were found for `C=CCOC(=O)CCCNC(=O)C(=O)CCCCCCCCCCCCCC` in this work.
An inhibition [1] of 51%, an inhibition [2] of 59% and an inhibition [3] of 44% were found for `CCCCCCCCCCCCCCC(=O)C(=O)NCCC(=O)OCC` in this work.
An inhibition [1] of 66%, an inhibition [2] of under 25% and an inhibition [3] of 62% were found for `CCCCCCCCCCCCCCC(=O)C(=O)N[C@@H](CCCC)CCCCC(=O)OCC` in this work.
An inhibition [1] of 45%, an inhibition [2] of 52% and an inhibition [3] of 62% were found for `CCCCCCCCCCCCCCC(=O)C(=O)NCC(=O)OC` in this work.
An inhibition [1] of 72%, an inhibition [2] of 87% and an inhibition [3] of 85% were found for `CCCCCCCCCCCCCCC(=O)C(=O)N[C@@H](C)CCC(=O)OC(C)(C)C` in this work.
An inhibition [1] of under 25%, an inhibition [2] of 95% and an inhibition [3] of under 25% were found for `CCCC[C@H](CCC(=O)O)NC(=O)CCCCCCc1ccccc1` in this work.
An inhibition [1] of 31%, an inhibition [2] of 30% and an inhibition [3] of 54% were found for `COC(=O)CNC(=O)C(=O)CCCCCCc1ccccc1` in this work.
An inhibition [1] of 51%, an inhibition [2] of 64% and an inhibition [3] of 62% were found for `CCCCCCCCCCCCCCC(=O)C(=O)NCCCCOCC` in this work.
An inhibition [1] of under 25%, an inhibition [2] of 78% and an inhibition [3] of 87% were found for `CCCCCCCCCCCCCCC(=O)C(=O)Nc1ccc(C(=O)OCC)cc1` in this work.
An inhibition [1] of 62%, an inhibition [2] of 72% and an inhibition [3] of 74% were found for `CCCCCCCCCCCCCCC(=O)C(=O)NCCCCC(=O)OC(C)(C)C` in this work.
An inhibition [1] of under 25%, an inhibition [2] of 42% and an inhibition [3] of under 25% were found for `CCCCCCCCCCCCCCC(=O)C(=O)NCCCCC(=O)OC` in this work.
An inhibition [1] of 53%, an inhibition [2] of 82% and an inhibition [3] of 80% were found for `CCCCCCCCCCCCCCC(=O)C(=O)NCC(=O)OC(C)(C)C` in this work.
An inhibition [1] of 78%, an inhibition [2] of 86% and an inhibition [3] of 87% were found for `CCCCCCCCCCCCCCC(=O)C(=O)N[C@@H](CCCC)CCC(=O)OC` in this work.
An inhibition [1] of 74%, an inhibition [2] of 52% and an inhibition [3] of 64% were found for `CCCCCCCCCCCCCCC(=O)C(=O)N[C@H](/C=C/C=C/C(=O)OCC)CCCC` in this work.
An inhibition [1] of under 25%, an inhibition [2] of under 25% and an inhibition [3] of 85% were found for `CCCCCCCCCCCCCCC(=O)C(=O)N[C@H](/C=C/C=C/C(=O)O)CCCC` in this work.
An inhibition [1] of 57%, an inhibition [2] of 66% and an inhibition [3] of 36% were found for `CC(C)(C)OC(=O)CCNC(=O)CCCCCCc1ccccc1` in this work.
An inhibition [1] of under 25%, an inhibition [2] of under 25% and an inhibition [3] of 32% were found for `CCCCCCCCCCCCCCC(=O)C(=O)NCCCC(=O)CCCC` in this work.
An inhibition [1] of under 25%, an inhibition [2] of under 25% and an inhibition [3] of under 25% were found for `CCCC[C@@H](CCC(=O)O)NC(=O)CCCCCCc1ccccc1` in this work.
An inhibition [1] of 35%, an inhibition [2] of 47% and an inhibition [3] of 31% were found for `CCCCCCCCCCCCCCC(=O)C(=O)NCCCCC(=O)OCC` in this work.
An inhibition [1] of 54%, an inhibition [2] of 72% and an inhibition [3] of 79% were found for `CCCCCCCCCCCCCCC(=O)C(=O)NCCC(=O)OC(C)(C)C` in this work.
An inhibition [1] of under 25%, an inhibition [2] of 38% and an inhibition [3] of 35% were found for `CCCCCCCCCCCCCCC(=O)C(=O)NCCCC(=O)OCc1ccccc1` in this work.
An inhibition [1] of under 25%, an inhibition [2] of 48% and an inhibition [3] of under 25% were found for `CCCCCCCCCCCCCCC(=O)C(=O)NCCC(=O)OC` in this work.
An inhibition [1] of 65%, an inhibition [2] of 65% and an inhibition [3] of 83% were found for `CCCCCCCCCCCCCCC(=O)C(=O)N[C@H](CCC(=O)OC)CC(C)C` in this work.
An inhibition [1] of 81%, an inhibition [2] of 69% and an inhibition [3] of 82% were found for `CC(C)(C)OC(=O)CCNC(=O)C(=O)CCCCCCc1ccccc1` in this work.
